In ChEMBL document CHEMBL1122693, “Biological activity and a modified synthesis of 8-amino-3-beta-D-ribofuranosyl-1,2,4-triazolo[4,3-a]pyrazine, an isomer of formycin” (1984):
≈ marks a conversion by molar mass, not a printed value. Where “and” joins values, the source holds several entries; their conditions need not be identical. Identical values can stand only once.

What was measured:
Human alphaherpesvirus 2 = assay: Compound was tested for antiviral activity against herpes simplex virus-2(G) in primary rabbit kidney cells; assay type: functional
Method in brief: (§1)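 Inhibition of virus-induced cytopathogenicity, scored as minimum inhibitory concentration (µg/mL) in the host cell monolayers listed: HSV-1 (KOS) and HSV-2 (G) in primary rabbit kidney cells; measles, reovirus type 1, parainfluenza type 3, Coxsackie B4 and Sindbis in Vero cells; Coxsackie and polio in HeLa cells. Minimum cytotoxic concentration taken as microscopically detectable alteration of normal cell morphology; highest concentration tested 400 µg/mL.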

[1] = test system: Vesicular stomatitis virus; assay: Compound was tested for antiviral activity against vesicular stomatitis virus in primary rabbit kidney cells; assay type: functional
Human alphaherpesvirus 1 = assay: Compound was tested for antiviral activity against herpes simplex virus-1(KOS) in primary rabbit kidney cells; assay type: functional; method in brief: as §1
Poliovirus 1 = assay: Compound was tested for antiviral activity (minimum inhibition concentration) in HeLa cells polio virus type 1; assay type: functional; conditions: Enterovirus C
Coxsackievirus B4 [2] = assay: Compound was tested for antiviral activity (minimum inhibition concentration) in HeLa cells coxsackie virus type 4; assay type: functional; conditions: Enterovirus B; method in brief: as §1
[3] = test system: Vesicular stomatitis virus; assay: Compound was tested for antiviral activity (minimum inhibition concentration) in HeLa cells vesicular stomatitis virus (VSV); assay type: functional
Human respirovirus 3 = assay: Compound was tested for antiviral activity (minimum inhibition concentration) in Vero cells parainfluenza virus type 3; assay type: functional; method in brief: as §1
Sindbis virus = assay: Compound was tested for antiviral activity (minimum inhibition concentration) in Vero cells sindbis virus; assay type: functional; method in brief: as §1
Coxsackievirus B4 [4] = assay: Compound was tested for antiviral activity (minimum inhibition concentration) in Vero cells coxsackie virus type B4; assay type: functional; conditions: Enterovirus B; method in brief: as §1
[5] = test system: Mammalian orthoreovirus 1; assay: Compound was tested for antiviral activity (minimum inhibition concentration) in Vero cells reovirus type 1; assay type: functional; method in brief: as §1
[6] = Coronary vasoactivity as molar potency ratio (MPR), the quotient of ED50 of adenosine by that of the test nucleoside; assay type: functional
Method in brief: (§2)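 Dogs anesthetized with morphine-thiamylal-fluothane. MPR is ED50 of adenosine divided by ED50 of test nucleoside. Dog-to-dog variation in MPR about ±10%.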

Measles morbillivirus = assay: Compound was tested for antiviral activity against measles virus in vero cells; assay type: functional; method in brief: as §1
Vaccinia virus = assay: Compound was tested for antiviral activity against vaccinia virus in primary rabbit kidney cells; assay type: functional; conditions: Orthopoxvirus vaccinia
L1210 [7] = assay: Effect of compound on the incorporation of nucleic acid precursor into L1210 cells (cpm x 10e-3), precursors used along with compound were [14C]-Adenosine; assay type: functional, Mus musculus
Method in brief: (§3)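 L1210 suspension cultures in RPMI 1640 with 10% horse serum, at 37 °C, preincubated 90 min with or without test compound at 1 mM. 14C-precursor (cytidine, uridine, adenosine or thymidine) then added to 0.04 µCi/mL final and incubated a further 30 min. Cells pelleted and Schmidt-Thannhauser fractionation gave acid-soluble, RNA and DNA fractions, counted by scintillation. Duplicate flasks; results as cpm ×10^-3 and % of control.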

L1210 [8] = assay: Effect of compound on the incorporation of nucleic acid precursor into L1210 cells (cpm x 10e-3),precursors used along with compound were [14C]uridine; assay type: functional, Mus musculus; method in brief: as §3
[9] = Coronary vasoactivity (molar potency ratio (MPR), the quotient of ED50 of adenosine by that of the test nucleoside)Dog to dog variations in MPR are about +/-10%; assay type: functional; method in brief: as §2
L1210 [10] = assay: Effect of compound on the incorporation of nucleic acid precursor into L1210 cells (cpm x 10e-3),precursors used along with compound were [14C]cytidine; assay type: functional, Mus musculus; method in brief: as §3
L1210 [11] = assay: Effect of compound on the incorporation of nucleic acid precursor into L1210 cells (cpm x 10e-3), precursors used along with compound were [14C]cytidine; assay type: functional, Mus musculus; method in brief: as §3

SMILES	MIC (Human alphaherpesvirus 2) [µg/mL]	MIC [1] [µg/mL]	MIC (Human alphaherpesvirus 1) [µg/mL]	MIC (Poliovirus 1) [µg/mL]	MIC (Coxsackievirus B4 [2]) [µg/mL]	MIC [3] [µg/mL]	MIC (Human respirovirus 3) [µg/mL]	MIC (Sindbis virus) [µg/mL]	MIC (Coxsackievirus B4 [4]) [µg/mL]	MIC [5] [µg/mL]	MPR [6]	MIC (Measles morbillivirus) [µg/mL]	MIC (Vaccinia virus) [µg/mL]	RNA fraction (L1210 [7])	Fraction (L1210 [8])	MPR [9]	Total uptake (L1210 [10])	Total uptake (L1210 [11])
Nc1ncnc2c([C@@H]3O[C@H](CO)[C@@H](O)[C@H]3O)[nH]nc12 [FORMYCIN]	4 (≈ 15 µM)	2 (≈ 7.48 µM)	4 (≈ 15 µM)	10 (≈ 37.4 µM)	≥ 200	10 (≈ 37.4 µM)	≥ 40	≥ 40	≥ 40	≥ 40	0.043	≥ 40	4 (≈ 15 µM)	–	–	–	–	–
Nc1ncnc2c1nnn2[C@@H]1O[C@H](CO)[C@@H](O)[C@H]1O	–	–	–	–	–	–	–	–	–	–	0.042	–	–	–	–	–	–	–
Nc1nccn2c([C@@H]3O[C@H](CO)[C@@H](O)[C@H]3O)nnc12	200 (≈ 748 µM)	100 (≈ 374 µM)	> 400	> 400	> 400	150 (≈ 561 µM)	100 (≈ 374 µM)	300 (≈ 1120 µM)	200 (≈ 748 µM)	200 (≈ 748 µM)	–	200 (≈ 748 µM)	100 (≈ 374 µM)	24 and 19.8	24	0.0015	50.4	128.8 and 161.7
NC(=O)c1ncn([C@@H]2O[C@H](CO)[C@@H](O)[C@H]2O)n1 [RIBAVIRIN]	> 400	20 (≈ 81.9 µM)	> 400	10 (≈ 40.9 µM)	20 (≈ 81.9 µM)	20 (≈ 81.9 µM)	10 (≈ 40.9 µM)	40 (≈ 164 µM)	200 (≈ 819 µM)	100 (≈ 409 µM)	–	20 (≈ 81.9 µM)	20 (≈ 81.9 µM)	–	–	–	–	–
Nc1nnnc2c1ncn2[C@@H]1O[C@H](CO)[C@@H](O)[C@H]1O	–	–	–	–	–	–	–	–	–	–	0.15	–	–	–	–	–	–	–
Nc1nccc2c1ncn2[C@@H]1O[C@H](CO)[C@@H](O)[C@H]1O	10 (≈ 37.6 µM)	7 (≈ 26.3 µM)	40 (≈ 150 µM)	40 (≈ 150 µM)	40 (≈ 150 µM)	10 (≈ 37.6 µM)	2 (≈ 7.51 µM)	40 (≈ 150 µM)	4 (≈ 15 µM)	4 (≈ 15 µM)	–	40 (≈ 150 µM)	7 (≈ 26.3 µM)	–	–	–	–	–
Nc1ncnc2c1ccn2[C@@H]1O[C@H](CO)[C@@H](O)[C@H]1O	–	–	–	–	–	–	–	–	–	–	0.071	–	–	–	–	–	–	–
